Data taken from ChEMBL document CHEMBL3785029, “Synthesis and Characterization of Fatty Acid Conjugates of Niacin and Salicylic Acid” (J Med Chem, 2016).
Active and inactive are the calls of the source. The calls are words filed in the database; no cut-off is given here.

Tests used:
Plasma [1] = test: Drug metabolism in Sprague-Dawley rat plasma assessed as linker EPA metabolite (5Z,8Z,11Z,14Z,17Z)-N-(2-aminoethyl)icosa-5,8,11,14,17-pentaenamide formation at 300 mg/kg, qd administered through oral gavage for 7 days measured 2 hrs post last dose by LC/MS/MS analysis; assay type: ADME, organism-based; settings: in vivo
Plasma [2] = test: Metabolic stability in beagle dog plasma at 5 uM up to 2 hrs by LC-MS-MS analysis; assay type: ADME, cell-free, Canis lupus familiaris
Method in brief: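 Plasma from each species diluted to 50% with 0.05 M PBS pH 7.4 and prewarmed to 37 °C; compound added at 5 µM final (from DMSO stock diluted in MeOH); triplicate incubations at 37 °C, sampled at 0, 30, 60, 120 min, quenched with acetonitrile containing internal standard, centrifuged, analysed by LC/MS/MS.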

Mus musculus = test: Inhibition of VLDL cholesterol levels in po dosed ApoE*3-Leiden mouse plasma administered for 16 weeks; assay type: functional, organism-based
Method in brief: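 Transgenic ApoE*3-Leiden mice on high-cholesterol Western-type diet dosed over 16 weeks; plasma PCSK9, total cholesterol, triglycerides and lipoprotein profile (VLDL, LDL) assessed at study end.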

[3] = biological target: T1, Fatty-acid amide hydrolase 1 (Rattus norvegicus, UniProt P97612); test: Drug metabolism in rat liver lysate assessed as FAAH-mediated compound hydrolysis at 5 uM by LC-MS-MS analysis; assay type: ADME, tissue-based
T1 sequence (P97612 whole entry): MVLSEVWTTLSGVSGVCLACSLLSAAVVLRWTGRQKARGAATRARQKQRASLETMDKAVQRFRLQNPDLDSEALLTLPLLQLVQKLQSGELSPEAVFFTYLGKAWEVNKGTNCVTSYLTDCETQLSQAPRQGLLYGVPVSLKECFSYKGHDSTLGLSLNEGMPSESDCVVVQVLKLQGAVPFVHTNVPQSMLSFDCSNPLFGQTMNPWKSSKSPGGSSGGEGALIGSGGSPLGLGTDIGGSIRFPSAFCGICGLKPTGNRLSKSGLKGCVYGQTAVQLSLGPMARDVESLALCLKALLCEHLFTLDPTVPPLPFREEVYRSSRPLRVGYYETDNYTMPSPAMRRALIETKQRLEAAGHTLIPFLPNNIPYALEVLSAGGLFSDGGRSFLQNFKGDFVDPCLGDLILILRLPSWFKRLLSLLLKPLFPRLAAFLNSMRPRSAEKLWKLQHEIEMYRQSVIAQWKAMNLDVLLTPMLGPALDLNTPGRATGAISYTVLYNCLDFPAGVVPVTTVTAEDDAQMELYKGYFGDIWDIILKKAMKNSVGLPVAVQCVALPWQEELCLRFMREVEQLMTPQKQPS
Method in brief: (§1)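 Rat liver lysate, 3 mg/mL final, in 50 mM HEPES / 1 mM EDTA buffer, pre-equilibrated 20 min at 37 °C; reaction started by adding compound in DMSO; incubated at 37 °C and loss of starting material monitored by LC/MS/MS; FAAH inhibitor PF-3845 added where indicated.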

[4] = biological target: T1, Fatty-acid amide hydrolase 1; test: Drug metabolism in rat liver lysate assessed as FAAH-mediated compound hydrolysis at 5 uM by LC-MS-MS analysis in the presence of PF3845; assay type: ADME, tissue-based; method in brief: as §1
[5] = Cmax in portal vein cannulated Sprague-Dawley rat at 30 mg/kg, po measured up to 140 mins; assay type: ADME, organism-based; parameters: dose 30 mg/kg, route oral; settings: portal vein blood
Method in brief: (§2)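 Sprague Dawley rats surgically fitted with indwelling jugular vein and portal vein cannulas; oral dosing, then serial blood draws from both portal and jugular veins at 10, 20, 40 min and 1, 2, 4, 6 hr post dose; plasma analysed for parent and metabolites by LC/MS/MS.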

[6] = Cmax in Sprague-Dawley rat at 100 mg/kg, po administered as single dose measured up to 6 hrs post dose by LC/MS/MS analysis; assay type: ADME, organism-based; parameters: dose 100 mg/kg, route oral; settings: in vivo
Method in brief: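 Single oral dose to Sprague Dawley rats; plasma collected at 0.25, 0.5, 1, 2, 4 and 6 hr; analytes in plasma quantified by LC/MS/MS.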

Rattus norvegicus [7] = test: Cmax in jugular vein cannulated Sprague-Dawley rat assessed as N-(2-aminoethyl)nicotinamide at 30 mg/kg, po measured up to 140 mins; assay type: ADME, organism-based; parameters: dose 30 mg/kg, route oral; settings: in vivo; method in brief: as §2
[8] = Plasma concentration in Sprague-Dawley rat at 300 mg/kg, qd administered through oral gavage for 7 days measured 2 hrs post last dose by LC/MS/MS analysis; assay type: ADME, organism-based
Plasma [9] = test: Drug metabolism in Sprague-Dawley rat plasma assessed as salicylic acid formation at 300 mg/kg, po measured up to 24 hrs post dose; assay type: ADME, organism-based; settings: in vivo
Method in brief: (§3)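 Single oral dose of 300 mg/kg to Sprague Dawley rats. Plasma collected at 0, 0.5, 1, 2, 4, 8 and 24 hr. Analytes were the parent, the salicylate-linker and linker-DHA metabolites, salicylic acid and salicyluric acid; Cmax and AUClast derived.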

[10] = Drug uptake in Sprague-Dawley rat liver at 300 mg/kg, po administered for 7 days measured 4 hrs post dose on day 7; assay type: ADME, organism-based; settings: read-out: Drug uptake
Method in brief: (§4)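 Male Sprague Dawley rats, groups of 4, dosed orally at 300 mg/kg once daily for 14 days. Animals killed on days 1, 3, 7 and 14, with plasma, brain, epididymal fat, liver and muscle taken 4 hr after dosing. Parent, salicylic acid and salicyluric acid were measured.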

Brain [11] = test: Drug uptake in Sprague-Dawley rat brain at 300 mg/kg, po administered for 14 days measured 4 hrs post dose on day 1, 3, 7 and 14; settings: in vivo
Plasma [12] = test: Drug metabolism in Sprague-Dawley rat plasma assessed as salicyluric acid formation at 300 mg/kg, po measured up to 24 hrs post dose; assay type: ADME, organism-based; settings: in vivo; method in brief: as §3
Muscle tissue [13] = test: Drug metabolism in Sprague-Dawley rat muscle assessed as salicylic acid formation at 300 mg/kg, po administered for 7 days measured 4 hrs post dose on day 7; assay type: ADME, organism-based; settings: in vivo; method in brief: as §4
Muscle tissue [14] = test: Drug metabolism in Sprague-Dawley rat muscle assessed as salicyluric acid formation at 300 mg/kg, po administered for 7 days measured 4 hrs post dose on day 7; assay type: ADME, organism-based; settings: in vivo; method in brief: as §4
Brain [15] = test: Drug metabolism in Sprague-Dawley rat brain assessed as salicyluric acid formation at 300 mg/kg, po administered for 14 days followed by 7 day washout cycle measured on day 21; assay type: ADME, organism-based; settings: in vivo
Plasma [16] = test: Drug metabolism in Sprague-Dawley rat plasma assessed as salicylic acid formation at 300 mg/kg, po administered for 7 days measured 4 hrs post dose on day 7; assay type: ADME, organism-based; settings: in vivo; method in brief: as §4
Brain [17] = test: Drug metabolism in Sprague-Dawley rat brain assessed as salicyluric acid formation at 300 mg/kg, po administered for 7 days measured 4 hrs post dose on day 7; assay type: ADME, organism-based; settings: in vivo; method in brief: as §4
Rattus norvegicus [18] = test: AUClast in Sprague-Dawley rat assessed as salicylic acid at 300 mg/kg, po measured up to 24 hrs post dose; assay type: ADME, organism-based; parameters: time < 24 hr, dose 300 mg/kg, route oral; settings: in vivo; method in brief: as §3
[19] = Plasma concentration in Sprague-Dawley rat at 300 mg/kg, po administered for 7 days measured 4 hrs post dose on day 7; assay type: ADME, organism-based
Method in brief: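 Male Sprague Dawley rats in groups of 4 received 300 mg/kg orally once daily for up to 14 days. Animals were sacrificed on days 1, 3, 7 and 14, with plasma and tissues (brain, epididymal fat, liver, muscle) collected 4 h after dosing. Samples were analysed by LC/MS/MS for parent compound, salicylic acid and salicyluric acid.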

[20] = Drug uptake in Sprague-Dawley rat epididymal fat at 300 mg/kg, po administered for 7 days measured 4 hrs post dose on day 7; assay type: ADME, organism-based, Epididymal fat pad; settings: read-out: Drug uptake; method in brief: as §4
[21] = Cmax in Sprague-Dawley rat at 300 mg/kg, po measured up to 24 hrs post dose; assay type: ADME, organism-based; parameters: dose 300 mg/kg, route oral; settings: in vivo; method in brief: as §3

CC/C=C\C/C=C\C/C=C\C/C=C\C/C=C\CCCC(=O)NCCNC(=O)c1cccnc1
Drug metabolism (Plasma [1]): 1.1 ng/mL
Stability (Plasma [2]): Stable
inhibition (Mus musculus): Active
Drug metabolism ([3]; TDE = time-dependent effect): tde
Drug metabolism [4]: metabolite_notdetected
Cmax [5]: 418 ng/mL
Cmax [6]: 212 ng/mL
Cmax (Rattus norvegicus [7]): 336 ng/mL
concentration at 2 h [8]: 13 ng/mL

CC/C=C\C/C=C\C/C=C\C/C=C\C/C=C\C/C=C\CCC(=O)NCCNC(=O)c1ccccc1O [EDASALONEXENT]
Drug metabolism (Plasma [9]): metabolite_detected
concentration at 4 h [10]: 331 ng/g
Drug uptake (Brain [11]): Not Active
Drug metabolism (Plasma [12]): metabolite_detected
Drug metabolism (Muscle tissue [13]): 265.73 ng/g
Drug metabolism (Muscle tissue [14]): 165.21 ng/g
Drug metabolism (Brain [15]): metabolite_notdetected
Drug metabolism [3]: metabolite_detected
Drug metabolism (Plasma [16]): 154.2 ng/mL
Drug metabolism [4]: metabolite_notdetected
Drug metabolism (Brain [17]): 114.43 ng/g
AUClast (Rattus norvegicus [18]): 229 ng·h/mL
concentration at 4 h [19]: 116 ng/mL
concentration at 4 h [20]: 772 ng/g
Cmax [21]: 477 ng/mL
